Measurements as given in ChEMBL document CHEMBL1140127, “Enantiomeric propanolamines as selective N-methyl-D-aspartate 2B receptor antagonists” (J Med Chem, 2008).
Active and inactive are the calls of the source. The calls are words filed in the database; no cut-off is given here.

Experiments:
Rattus norvegicus [1] = experiment: Anticonvulsant activity in Sprague-Dawley rat assessed as inhibition of electroshock-induced tonic hind limb extension at 30 mg/kg, ip administered 30 mins before electroshock; type: functional, organism-based; set-up: dose 30 mg/kg; conditions: Hindlimb
Method in brief: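 Male Sprague–Dawley rats, 100–125 g, with 1% lidocaine dropped into each conjunctiva before maximal electroshock. Compound given ip in DMSO 30 min before the stimulus. Tested on three consecutive days: untreated on days 1 and 3, compound on day 2. Duration of tonic hind limb extension scored visually. Vehicle served as negative control and carbamazepine 60 mg/kg as positive control. ANOVA with Bonferroni post hoc test.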

[2] = Half life in rat plasma at 4 mg/kg, iv administered as single dose by LC-MS/MS analysis; type: ADME, organism-based; set-up: dose 4 mg/kg, route intravenous
Method in brief: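 Rats, n = 3, fasted overnight and given a single 4 mg/kg iv bolus via the tail vein in 2% dimethyl acetamide/98% 5% hydroxypropyl cyclodextrin. Blood collected into K-EDTA from the orbital plexus at 5, 30, 120 and 240 min. Plasma extracted with cold acetonitrile and analyzed by LC-MS/MS in MRM mode against a standard curve.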

[3] = molecular target: Glutamate NMDA receptor; Grin1/Grin2b (Rattus norvegicus, UniProt P35439+Q00960); experiment: Inhibition of rat recombinant NR1/NR2B receptor expressed in Xenopus oocytes assessed as inhibition of glutamate and glycine-induced evoked current by two electrode voltage clamp method; type: cell-based, Oocyte
[4] = test system: Glutamate receptor ionotropic, NMDA 2B (Rattus norvegicus), Q00960 [E201R]; experiment: Inhibition of rat NR1/NR2B(E201R) mutant receptor expressed in Xenopus oocytes at 100 nM by two electrode voltage clamp method; type: cell-based; conditions: Oocyte
[5] = molecular target: Glutamate NMDA receptor; Grin1/Grin2b (Rattus norvegicus) (UniProt P35439+Q00960); experiment: Inhibition of rat wild type NR1/NR2B receptor expressed in Xenopus oocytes at 100 nM by two electrode voltage clamp method; type: cell-based; conditions: Oocyte
[6] = test system: Glutamate receptor ionotropic, NMDA 1 (Rattus norvegicus), P35439 [H134A]; experiment: Inhibition of rat NR1(H134A)/NR2B mutant receptor expressed in Xenopus oocytes at 100 nM by two electrode voltage clamp method; type: cell-based; conditions: Oocyte
[7] = molecular target: T1, Adrenergic receptor alpha-1 (Rattus norvegicus, UniProt P15823+P23944+P43140); experiment: Displacement of [3H]prazosin from alpha1 adrenergic receptor in rat brain; type: tissue-based
T1 sequence (P15823 whole entry): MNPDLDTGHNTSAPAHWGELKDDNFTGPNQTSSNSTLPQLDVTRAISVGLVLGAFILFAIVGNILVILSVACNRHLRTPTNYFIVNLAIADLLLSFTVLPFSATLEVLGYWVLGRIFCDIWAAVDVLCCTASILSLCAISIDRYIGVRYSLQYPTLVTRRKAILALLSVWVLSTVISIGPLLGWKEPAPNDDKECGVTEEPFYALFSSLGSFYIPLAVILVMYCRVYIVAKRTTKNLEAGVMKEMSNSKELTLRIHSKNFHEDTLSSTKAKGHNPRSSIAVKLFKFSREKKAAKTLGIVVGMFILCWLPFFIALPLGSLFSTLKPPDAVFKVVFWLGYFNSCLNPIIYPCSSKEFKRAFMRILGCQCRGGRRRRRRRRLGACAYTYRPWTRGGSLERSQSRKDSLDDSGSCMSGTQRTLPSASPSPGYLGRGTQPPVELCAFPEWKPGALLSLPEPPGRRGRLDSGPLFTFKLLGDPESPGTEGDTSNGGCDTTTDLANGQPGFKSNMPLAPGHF
T1 sequence (P23944 whole entry): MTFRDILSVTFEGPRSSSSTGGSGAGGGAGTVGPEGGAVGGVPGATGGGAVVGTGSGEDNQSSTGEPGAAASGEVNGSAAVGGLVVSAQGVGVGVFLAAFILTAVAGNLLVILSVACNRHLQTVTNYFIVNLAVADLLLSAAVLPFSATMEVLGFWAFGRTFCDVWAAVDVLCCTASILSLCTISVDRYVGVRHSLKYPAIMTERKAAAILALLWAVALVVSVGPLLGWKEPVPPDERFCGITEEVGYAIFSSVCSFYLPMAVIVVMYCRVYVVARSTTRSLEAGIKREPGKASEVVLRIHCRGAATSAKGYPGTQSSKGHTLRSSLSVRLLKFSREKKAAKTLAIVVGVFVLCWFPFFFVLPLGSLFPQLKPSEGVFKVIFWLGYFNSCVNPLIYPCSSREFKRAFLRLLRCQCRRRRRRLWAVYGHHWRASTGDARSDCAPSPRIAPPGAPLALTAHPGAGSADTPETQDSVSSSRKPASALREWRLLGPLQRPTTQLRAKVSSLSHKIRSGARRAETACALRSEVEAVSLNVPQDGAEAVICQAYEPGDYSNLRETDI
T1 sequence (P43140 whole entry): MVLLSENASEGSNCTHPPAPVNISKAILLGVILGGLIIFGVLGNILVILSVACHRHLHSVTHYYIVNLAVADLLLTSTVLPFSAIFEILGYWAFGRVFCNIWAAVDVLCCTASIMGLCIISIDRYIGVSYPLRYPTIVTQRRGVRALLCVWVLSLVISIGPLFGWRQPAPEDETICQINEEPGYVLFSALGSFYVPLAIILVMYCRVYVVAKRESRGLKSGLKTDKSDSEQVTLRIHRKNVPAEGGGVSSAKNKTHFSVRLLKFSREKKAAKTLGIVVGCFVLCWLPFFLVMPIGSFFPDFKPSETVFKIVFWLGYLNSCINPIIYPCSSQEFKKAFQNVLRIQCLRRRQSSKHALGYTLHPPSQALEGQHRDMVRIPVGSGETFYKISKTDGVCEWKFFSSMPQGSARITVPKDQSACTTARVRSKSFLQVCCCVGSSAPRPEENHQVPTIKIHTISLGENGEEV
Method in brief: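 Rat brain membranes; displacement of [3H]-prazosin at 4–6 concentrations, each point in duplicate. IC50 from displacement curves fitted by nonlinear least-squares regression.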

[8] = molecular target: Voltage-gated inwardly rectifying potassium channel KCNH2 (Homo sapiens, UniProt Q12809); experiment: Displacement of [3H]astemizole from human ERG expressed in HEK293 cells
Sequence of Voltage-gated inwardly rectifying potassium channel KCNH2 (Q12809 whole entry): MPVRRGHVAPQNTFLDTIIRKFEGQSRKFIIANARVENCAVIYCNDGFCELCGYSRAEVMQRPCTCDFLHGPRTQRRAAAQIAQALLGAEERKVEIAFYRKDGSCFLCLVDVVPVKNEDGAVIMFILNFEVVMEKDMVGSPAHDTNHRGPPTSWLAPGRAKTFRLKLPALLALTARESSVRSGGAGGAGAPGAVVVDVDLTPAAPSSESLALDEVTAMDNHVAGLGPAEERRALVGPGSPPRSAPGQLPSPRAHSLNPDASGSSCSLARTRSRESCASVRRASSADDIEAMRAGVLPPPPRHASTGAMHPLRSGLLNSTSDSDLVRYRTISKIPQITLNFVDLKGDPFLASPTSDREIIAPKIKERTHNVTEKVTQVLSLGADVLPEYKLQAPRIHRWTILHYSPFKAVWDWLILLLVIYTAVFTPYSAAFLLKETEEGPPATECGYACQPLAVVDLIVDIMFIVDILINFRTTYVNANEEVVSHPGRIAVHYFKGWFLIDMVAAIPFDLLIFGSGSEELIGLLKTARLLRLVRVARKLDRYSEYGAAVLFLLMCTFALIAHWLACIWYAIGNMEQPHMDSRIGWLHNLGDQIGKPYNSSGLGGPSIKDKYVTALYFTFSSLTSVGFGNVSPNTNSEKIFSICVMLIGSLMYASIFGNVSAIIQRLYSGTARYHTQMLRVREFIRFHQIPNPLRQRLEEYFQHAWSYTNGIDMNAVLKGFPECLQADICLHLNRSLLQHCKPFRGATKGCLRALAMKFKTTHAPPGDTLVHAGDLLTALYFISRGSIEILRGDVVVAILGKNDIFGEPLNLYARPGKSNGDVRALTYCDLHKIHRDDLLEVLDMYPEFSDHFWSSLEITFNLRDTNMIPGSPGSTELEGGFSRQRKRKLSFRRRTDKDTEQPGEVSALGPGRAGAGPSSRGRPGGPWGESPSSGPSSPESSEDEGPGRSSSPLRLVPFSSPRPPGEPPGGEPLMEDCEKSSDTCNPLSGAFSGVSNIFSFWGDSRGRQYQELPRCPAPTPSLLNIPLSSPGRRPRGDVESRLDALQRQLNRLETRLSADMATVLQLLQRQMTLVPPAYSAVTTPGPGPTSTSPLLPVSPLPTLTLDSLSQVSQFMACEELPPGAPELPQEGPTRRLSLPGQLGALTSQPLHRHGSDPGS

Rattus norvegicus [9] = experiment: Effect on locomotor activity in Sprague-Dawley rat at 0.3 mg/kg, ip; type: functional; conditions: route intraperitoneal
Method in brief: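 Rats habituated to the test room at least 30 min, then basal horizontal activity recorded 1 h in photobeam activity chambers. Animals then dosed ip and returned to the chamber for 2 h. Vehicle group run each day. Compared with vehicle by ANOVA with Dunnett's post hoc.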

Mus musculus [10] = experiment: Effect on motor coordination in mouse at 0.3 mg/kg, ip administered 20 mins prior to test after 5 days by rotarod test; type: ADME, organism-based; set-up: dose 0.3 mg/kg, route intraperitoneal; conditions: in vivo
Method in brief: (§1)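 Accelerating rotarod: starts at 5 rpm, then after 10 s ramps 5 to 35 rpm over 5 min; latency to fall recorded automatically. Four trials daily, 25 min apart, for 5 days. On day 5 mice randomised and dosed ip (25% DMSO/75% saline, 5 mL/kg) 20 min before the first trial. Tester blinded; ANOVA with Dunnett's post hoc.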

Mus musculus [11] = experiment: Effect on motor coordination in mouse at 0.6 mg/kg, ip administered 20 mins prior to test after 5 days by rotarod test; type: ADME, organism-based; set-up: dose 0.6 mg/kg, route intraperitoneal; conditions: in vivo; method in brief: as §1

CS(=O)(=O)Nc1ccc(OC[C@@H](O)CN(CCO)CCc2ccc(Cl)c(Cl)c2)cc1
Activity (Rattus norvegicus [1]): Active
half-life [2]: 36 min
IC50 [3]: 122 nM

CN(CCc1ccc(Cl)c(Cl)c1)CC(O)COc1ccc(NS(C)(=O)=O)cc1 (racemic)
Activity (Rattus norvegicus [1]): Active
inhibition [4]: 4.2%
inhibition [5]: 67.1%
inhibition [6]: 8.9%

CCN(CCc1ccc(Cl)c(Cl)c1)C[C@H](O)COc1ccc(NS(C)(=O)=O)cc1
half-life [2]: 36 min
IC50 [7]: 3500 nM
IC50 [3]: 96 nM

CS(=O)(=O)Nc1ccc(OC[C@@H](O)CNCCc2ccc(Cl)c(F)c2)cc1
IC50 [8]: 1910 nM
IC50 [7]: > 10000 nM
IC50 [3]: 68 nM

CS(=O)(=O)Nc1ccc(OC[C@@H](O)CN(CCc2ccc(Cl)c(Cl)c2)Cc2cccc(O)c2)cc1
half-life [2]: 36 min
IC50 [7]: > 10000 nM
IC50 [3]: 238 nM

CS(=O)(=O)Nc1ccc(OC[C@@H](O)CN(CCc2ccc(Cl)c(Cl)c2)Cc2ccccn2)cc1
half-life [2]: 36 min
IC50 [3]: 2760 nM

Cc1ccc(CCNC[C@H](O)COc2ccc(NS(C)(=O)=O)cc2)cc1C
IC50 [8]: 2400 nM
IC50 [7]: 2200 nM
IC50 [3]: 207 nM

CCCCN(CCc1ccc(Cl)c(Cl)c1)C[C@H](O)COc1ccc(NS(C)(=O)=O)cc1
half-life [2]: 36 min
IC50 [7]: 4900 nM
IC50 [3]: 421 nM

CS(=O)(=O)Nc1ccc(OC[C@@H](O)CNCCc2ccc(F)c(F)c2)cc1
IC50 [8]: 1630 nM
IC50 [7]: > 10000 nM
IC50 [3]: 357 nM

C[C@]12N[C@H](Cc3ccccc31)c1ccccc12 [DIZOCILPINE]
Activity (Rattus norvegicus [9]): 38233
Activity (Mus musculus [10]): Toxic
Activity (Mus musculus [11]): Toxic
